The values below come from ChEMBL document CHEMBL1134139, “Synthesis and biological activity of novel macrocyclic antifungals. modification of the tyrosine moiety of the lipopeptidolactone FR901469” (2001).

What is called MIC is the lowest concentration found to suppress growth. For orientation: ED50 means the dose at which the effect has come halfway, by size or by number of responders. The low end stands for an effect at a small dose, the high end for a need for a large dose.

SMILES strings stand for the structures. Converted amounts (≈) assume the structure as drawn. Numbered stars: 1 amine (or outer) side, 2 acyl side, 3 side chain; on linkers, the order of the positions; unused ones are H or OH. Bridge positions count the residues as written; N and C are the ends. Square brackets hold non-standard residues; d marks the D form. Peptide text beside a SMILES is read from it. X3 = O=C(O)CCC(=O)Nc1cc(C[C@H](N[*:1])C(=O)[*:2])ccc1O; Gln(3R-OH) = NC(=O)C[C@@H](O)[C@H](N)C(=O)O; X1 = CCCCCCCCCCCCC[C@H](CC(=O)[*:1])O[*:2]; Pro(3S-OH) = O=C(O)[C@H]1NCC[C@@H]1O; Hyp = O=C(O)[C@@H]1C[C@@H](O)CN1; Orn = NCCC[C@H](N)C(=O)O

In test [1] the test system is Candida albicans. Kind of test: In vitro antifungal activity against Candida albicans 13004 by broth microdilution method. The class given is functional. The gist of the method:
(§1)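 Broth microdilution run to NCCLS M27-A guidelines. MIC read per that standard.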
(Dilution methods test growth across graded concentrations, often in twofold steps.)

The test system of test [2] is Aspergillus fumigatus. Kind of test: In vitro antifungal activity against Aspergillus fumigatus 8004 by broth microdilution method. The class given is functional. The gist of the method:
as §1

In test [3] the test system is Candida albicans. As to the kind of experiment: In vitro antifungal activity against Candida albicans FP633 by broth microdilution method. The class given is functional. The gist of the method: as §1
The species named for test [4] is Mus musculus. As to the kind of experiment: Ability to hemolyze ICR mouse RBCs at 1 mg/mL using microtiter red blood cell hemolysis assay.
Test [5] relates to Aspergillus fumigatus. Kind of test: In vitro antifungal activity against Aspergillus fumigatus FP1305 by broth microdilution method. The class given is functional. The procedure, abridged: as §1
For test [6], the system named is Mus musculus. As to the kind of experiment: Compound was evaluated in vivo for antifungal activity and efficacy in disseminated murine candidiasis was determined. The class given is functional.

Take `CCCCCCCCCCCCC[C@H](CC(=O)N[C@H](C(=O)N[C@H](C)C(=O)N[C@@H](Cc1ccc(OCC(=O)NCCN)cc1)C(=O)N[C@H](C(=O)N1C[C@H](O)C[C@H]1C(=O)N[C@H](C(=O)N[C@H](C(=O)N1CC[C@H](O)[C@H]1C(=O)N[C@H](C(=O)NCC(=O)N[C@H](C(N)=O)[C@@H](C)O)[C@H](O)CC(N)=O)[C@@H](C)O)[C@@H](C)O)C(C)C)[C@@H](C)O)OC(=O)[C@@H](C)CCCN.Cl`: the MIC in the test on Candida albicans [1] is 1 mg/L; with Aspergillus fumigatus [2], 1 mg/L; against Candida albicans [3], 1 mg/L; with Aspergillus fumigatus [5] it was 0.5 mg/L. Further, the Hemolytic activity in the test listed under Mus musculus [4] is 45%.

Turning to `CCCCCCCCCCCCC[C@H](CC(=O)N[C@H](C(=O)N[C@@H](C)C(=O)N[C@@H](Cc1ccc(OCC(=O)O)c(NC(=O)CCN)c1)C(=O)N[C@H](C(=O)N1C[C@H](O)C[C@H]1C(=O)N[C@@H](C(=O)N[C@H](C(=O)N1CC[C@H](O)[C@H]1C(=O)N[C@H](C(=O)NCC(=O)N[C@H](C(N)=O)[C@@H](C)O)[C@H](O)CC(N)=O)[C@@H](C)O)[C@@H](C)O)C(C)C)[C@@H](C)O)OC(=O)[C@@H](C)CCCN.Cl`, the MIC was determined as 0.5 mg/L in the test with Candida albicans [1], 0.5 mg/L in the test on Aspergillus fumigatus [2], 0.5 mg/L in the test with Candida albicans [3] and 0.125 mg/L against Aspergillus fumigatus [5]. For the same molecule, the 50% effective dose (ED50) in the test on Mus musculus [6] is 0.72 mg/kg. The Hemolytic activity in the test listed under Mus musculus [4] is listed as 23%.

For `CCCCCCCCCCCCC[C@H](CC(=O)N[C@@H](C(=O)N[C@H](C)C(=O)N[C@@H](Cc1ccc(O)c(NC(=O)C[C@H](N)C(=O)O)c1)C(=O)N[C@H](C(=O)N1C[C@H](O)C[C@H]1C(=O)N[C@@H](C(=O)N[C@H](C(=O)N1CC[C@H](O)[C@H]1C(=O)N[C@H](C(=O)NCC(=O)N[C@@H](C(N)=O)[C@@H](C)O)[C@H](O)CC(N)=O)[C@@H](C)O)[C@@H](C)O)C(C)C)[C@@H](C)O)OC(=O)[C@@H](C)CCCN`, the minimal inhibitory concentration (MIC) in the test on Candida albicans [1] was 1 mg/L (≈ 0.595 µM); in the test with Aspergillus fumigatus [2] it was 0.5 mg/L (≈ 0.298 µM); with Candida albicans [3], 0.5 mg/L (≈ 0.298 µM); in the test with Aspergillus fumigatus [5], 0.25 mg/L (≈ 0.149 µM). In the test on Mus musculus [6], this molecule had a median effective dose (ED50) of 0.8 mg/kg. The molecule further yielded a Hemolytic activity in the test filed under Mus musculus [4] of 75%.

On to `CCCCCCCCCCCCC[C@H](CC(=O)N[C@@H](C(=O)N[C@H](C)C(=O)N[C@@H](Cc1ccc(O)c(NC(=O)CC[C@H](N)C(=O)O)c1)C(=O)N[C@H](C(=O)N1C[C@H](O)C[C@H]1C(=O)N[C@@H](C(=O)N[C@H](C(=O)N1CC[C@H](O)[C@H]1C(=O)N[C@H](C(=O)NCC(=O)N[C@@H](C(N)=O)[C@@H](C)O)[C@H](O)CC(N)=O)[C@@H](C)O)[C@@H](C)O)C(C)C)[C@@H](C)O)OC(=O)[C@@H](C)CCCN`, for which the minimal inhibitory concentration (MIC) stood at 0.5 mg/L (≈ 0.295 µM) against Candida albicans [1], 1 mg/L (≈ 0.59 µM) with Aspergillus fumigatus [2], 0.5 mg/L (≈ 0.295 µM) against Candida albicans [3] and 0.5 mg/L (≈ 0.295 µM) with Aspergillus fumigatus [5]. Further, it took a dose of 1.02 mg/kg to reach the 50% effect level with Mus musculus [6] (ED50). In the test filed under Mus musculus [4], this molecule returned a Hemolytic activity of 60%.

As to `CCCCCCCCCCCCC[C@H](CC(=O)N[C@@H](C(=O)N[C@H](C)C(=O)N[C@@H](Cc1ccc(OCC(=O)N(C)C)cc1)C(=O)N[C@H](C(=O)N1C[C@H](O)C[C@H]1C(=O)N[C@@H](C(=O)N[C@H](C(=O)N1CC[C@H](O)[C@H]1C(=O)N[C@H](C(=O)NCC(=O)N[C@@H](C(N)=O)[C@@H](C)O)[C@H](O)CC(N)=O)[C@@H](C)O)[C@@H](C)O)C(C)C)[C@@H](C)O)OC(=O)[C@@H](C)CCCN`, the MIC stood at 1 mg/L (≈ 0.612 µM) in the test on Candida albicans [1], 1 mg/L (≈ 0.612 µM) against Aspergillus fumigatus [2], 0.5 mg/L (≈ 0.306 µM) against Candida albicans [3] and 0.25 mg/L (≈ 0.153 µM) with Aspergillus fumigatus [5]. In the test listed under Mus musculus [4], this molecule showed a Hemolytic activity of 85%.

For `CCCCCCCCCCCCC[C@H](CC(=O)N[C@@H](C(=O)N[C@H](C)C(=O)N[C@@H](Cc1ccc(OCC(=O)O)cc1)C(=O)N[C@H](C(=O)N1C[C@H](O)C[C@H]1C(=O)N[C@@H](C(=O)N[C@H](C(=O)N1CC[C@H](O)[C@H]1C(=O)N[C@H](C(=O)NCC(=O)N[C@@H](C(N)=O)[C@@H](C)O)[C@H](O)CC(N)=O)[C@@H](C)O)[C@@H](C)O)C(C)C)[C@@H](C)O)OC(=O)[C@@H](C)CCCN`, the minimal inhibitory concentration (MIC) in the test with Candida albicans [1] came out at 0.5 mg/L (≈ 0.311 µM); against Aspergillus fumigatus [2], 1 mg/L (≈ 0.622 µM); against Candida albicans [3], 0.5 mg/L (≈ 0.311 µM); against Aspergillus fumigatus [5] it was 0.125 mg/L (≈ 0.0777 µM). The same molecule showed a Hemolytic activity in the test listed under Mus musculus [4] of 76%.

For the molecule `CCCCCCCCCCCCC[C@H](CC(=O)N[C@@H](C(=O)N[C@H](C)C(=O)N[C@@H](Cc1ccc(O)c(NC(=O)[C@H](N)CO)c1)C(=O)N[C@H](C(=O)N1C[C@H](O)C[C@H]1C(=O)N[C@@H](C(=O)N[C@H](C(=O)N1CC[C@H](O)[C@H]1C(=O)N[C@H](C(=O)NCC(=O)N[C@@H](C(N)=O)[C@@H](C)O)[C@H](O)CC(N)=O)[C@@H](C)O)[C@@H](C)O)C(C)C)[C@@H](C)O)OC(=O)[C@@H](C)CCCN`, the MIC was 2 mg/L (≈ 1.21 µM) in the test with Candida albicans [1], 2 mg/L (≈ 1.21 µM) against Aspergillus fumigatus [2], 1 mg/L (≈ 0.605 µM) against Candida albicans [3] and 0.5 mg/L (≈ 0.303 µM) against Aspergillus fumigatus [5]. In addition, the Hemolytic activity in the test filed under Mus musculus [4] was determined as 84%.

Take `CCCCCCCCCCCCC[C@H](CC(=O)N[C@@H](C(=O)N[C@H](C)C(=O)N[C@@H](Cc1ccc(O)c(NC(=O)[C@H](N)Cc2c[nH]cn2)c1)C(=O)N[C@H](C(=O)N1C[C@H](O)C[C@H]1C(=O)N[C@@H](C(=O)N[C@H](C(=O)N1CC[C@H](O)[C@H]1C(=O)N[C@H](C(=O)NCC(=O)N[C@@H](C(N)=O)[C@@H](C)O)[C@H](O)CC(N)=O)[C@@H](C)O)[C@@H](C)O)C(C)C)[C@@H](C)O)OC(=O)[C@@H](C)CCCN`: the minimal inhibitory concentration (MIC) in the test with Candida albicans [1], against Aspergillus fumigatus [2], against Candida albicans [3] and with Aspergillus fumigatus [5] was 2 mg/L (≈ 1.18 µM) throughout. Moreover, the Hemolytic activity in the test filed under Mus musculus [4] is on record as 65%.

`CCCCCCCCCCCCC[C@H](CC(=O)N[C@@H](C(=O)N[C@H](C)C(=O)N[C@@H](Cc1ccc(OCC(=O)NCCCn2ccnc2)cc1)C(=O)N[C@H](C(=O)N1C[C@H](O)C[C@H]1C(=O)N[C@@H](C(=O)N[C@H](C(=O)N1CC[C@H](O)[C@H]1C(=O)N[C@H](C(=O)NCC(=O)N[C@@H](C(N)=O)[C@@H](C)O)[C@H](O)CC(N)=O)[C@@H](C)O)[C@@H](C)O)C(C)C)[C@@H](C)O)OC(=O)[C@@H](C)CCCN.Cl`: the MIC against Candida albicans [1] is 2 mg/L; against Aspergillus fumigatus [2], 2 mg/L; in the test on Candida albicans [3], 1 mg/L; in the test on Aspergillus fumigatus [5], 1 mg/L. In the test filed under Mus musculus [4], this molecule yielded a Hemolytic activity of 53%.

Consider `CCCCCCCCCCCCC[C@@H]1CC(=O)N[C@@H]([C@@H](C)O)C(=O)N[C@@H](C)C(=O)N[C@@H](Cc2ccc(O)c(NC(=O)CCC(=O)O)c2)C(=O)N[C@@H](C(C)C)C(=O)N2C[C@H](O)C[C@H]2C(=O)N[C@@H]([C@@H](C)O)C(=O)N[C@@H]([C@@H](C)O)C(=O)N2CC[C@H](O)[C@H]2C(=O)N[C@@H]([C@H](O)CC(N)=O)C(=O)NCC(=O)N[C@@H]([C@@H](C)O)C(=O)N[C@@H](CCCN)C(=O)O1` (TA[X3]V[Hyp]TT[Pro(3S-OH)][Gln(3R-OH)]GT[Orn]; linker N-C via X1), for which the MIC was 1 mg/L (≈ 0.606 µM) against Candida albicans [1], 0.5 mg/L (≈ 0.303 µM) in the test with Aspergillus fumigatus [2], 0.5 mg/L (≈ 0.303 µM) against Candida albicans [3] and 0.25 mg/L (≈ 0.152 µM) in the test with Aspergillus fumigatus [5]. The molecule further had a Hemolytic activity in the test listed under Mus musculus [4] of 79%.

Molecule `C[C@@H]1[C@H](O)[C@@H](C)/C=C/C=C/C=C/C=C/C=C/C=C/C=C/[C@H](O[C@@H]2O[C@H](C)[C@@H](O)[C@H](N)[C@@H]2O)C[C@@H]2O[C@](O)(C[C@@H](O)C[C@@H](O)[C@H](O)CC[C@@H](O)C[C@@H](O)CC(=O)O[C@H]1C)C[C@H](O)[C@H]2C(=O)O` [AMPHOTERICIN B] returned an ED50 in the test on Mus musculus [6] of 0.132 mg/kg.

`OC(Cn1cncn1)(Cn1cncn1)c1ccc(F)cc1F` [FLUCONAZOLE]: the ED50 in the test on Mus musculus [6] was > 20 mg/kg.
